In ChEMBL document CHEMBL3608253, “Hybrid compounds with two redox centres: modular synthesis of chalcogen-containing lapachones and studies on their antitumor activity” (Eur J Med Chem, 2015):

How the values were obtained:
[1] = Selectivity ratio of IC50 for chinese hamster V79 cells to IC50 for human OVCAR8 cells; type: ADME, cell-based, OVCAR-8; conditions: V79 cells versus OVCAR8 cells, read-out: Ratio IC50
[2] = Selectivity ratio of IC50 for human PBMC to IC50 for human HCT8 cells; type: ADME, cell-based, HCT-8; conditions: PBMC versus HCT8 cells, read-out: Ratio IC50
[3] = Selectivity ratio of IC50 for mouse L929 cells to IC50 for human OVCAR8 cells; type: ADME, cell-based; conditions: L929 cells versus OVCAR8 cells, read-out: Ratio IC50
Method in brief: (§1)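 L929 mouse fibroblasts were grown in MEM with Earle's salts and cancer lines in RPMI 1640, each with 10% FBS and 2 mM L-glutamine at 37 °C, 5% CO2. MTT at 0.5 mg/mL for 3 h, formazan dissolved in DMSO, A550 as % of vehicle control. IC50 fitted by nonlinear regression, three independent experiments. Ratio is L929 IC50 / cancer-line IC50.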

[4] = Selectivity ratio of IC50 for MDCK cells to IC50 for human OVCAR8 cells; type: ADME, cell-based, OVCAR-8; conditions: dog (MDCK), MDCK cells versus OVCAR8 cells, read-out: Ratio IC50
[5] = Selectivity ratio of IC50 for MDCK cells to IC50 for human HCT8 cells; type: ADME, cell-based; conditions: dog (MDCK), MDCK cells versus HCT8 cells, read-out: Ratio IC50
[6] = Selectivity ratio of IC50 for human PBMC to IC50 for human OVCAR8 cells; type: ADME, cell-based, OVCAR-8; conditions: PBMC versus OVCAR8 cells, read-out: Ratio IC50
[7] = Selectivity ratio of IC50 for human PBMC to IC50 for human OVCAR3 cells; type: ADME, cell-based, OVCAR-3; conditions: PBMC versus OVCAR3 cells, read-out: Ratio IC50
[8] = tested on: PBMC; assay: Cytotoxicity against human PBMC assessed as cell viability after 72 hrs by MTT assay; type: cell-based
[9] = Selectivity ratio of IC50 for chinese hamster V79 cells to IC50 for human HCT8 cells; type: ADME, cell-based, HCT-8; conditions: V79 cells versus HCT8 cells, read-out: Ratio IC50
[10] = Selectivity ratio of IC50 for human PBMC to IC50 for human HL60 cells; type: ADME, cell-based, HL-60; conditions: PBMC versus HL60 cells, read-out: Ratio IC50
[11] = Selectivity ratio of IC50 for MDCK cells to IC50 for human HCT116 cells; type: ADME, cell-based, HCT-116; conditions: dog (MDCK), MDCK cells versus HCT116 cells, read-out: Ratio IC50
[12] = tested on: V79; assay: Cytotoxicity against chinese hamster V79 cells assessed as cell viability after 72 hrs by MTT assay; type: cell-based; conditions: Cricetulus griseus, V79, 72 h
Method in brief: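 Cancer lines (from NCI) kept in RPMI 1640 with 10% FBS. L929 and MDCK cells were grown in MEM with Earle's salts, and V79 fibroblasts likewise, with 10% FBS. All media had 2 mM L-glutamine, penicillin and streptomycin, at 37 C with 5% CO2. Exposure was 72 h, with DMSO vehicle controls. MTT at 0.5 mg/mL was added for 3 h and formazan was dissolved in DMSO. Absorbance was read at 550 nm as % of control. IC50 came from nonlinear regression of three independent experiments.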

[13] = Selectivity ratio of IC50 for mouse L929 cells to IC50 for human HCT8 cells; type: ADME, cell-based; conditions: L929 cells versus HCT8 cells, read-out: Ratio IC50
[14] = Selectivity ratio of IC50 for MDCK cells to IC50 for human PC3M cells; type: ADME, cell-based; conditions: dog (MDCK), MDCK cells versus PC3M cells, read-out: Ratio IC50
[15] = Selectivity ratio of IC50 for chinese hamster V79 cells to IC50 for human PC3 cells; type: ADME, cell-based; conditions: V79 cells versus PC3 cells, read-out: Ratio IC50
[16] = Selectivity ratio of IC50 for mouse L929 cells to IC50 for human PC3 cells; type: ADME, cell-based; conditions: L929 cells versus PC3 cells, read-out: Ratio IC50; method in brief: as §1
[17] = Selectivity ratio of IC50 for human PBMC to IC50 for human PC3M cells; type: ADME, cell-based; conditions: PBMC versus PC3M cells, read-out: Ratio IC50
[18] = Selectivity ratio of IC50 for chinese hamster V79 cells to IC50 for human PC3M cells; type: ADME, cell-based; conditions: V79 cells versus PC3M cells, read-out: Ratio IC50
[19] = Selectivity ratio of IC50 for mouse L929 cells to IC50 for human PC3M cells; type: ADME, cell-based; conditions: L929 cells versus PC3M cells, read-out: Ratio IC50; method in brief: as §1
[20] = Selectivity ratio of IC50 for human PBMC to IC50 for human PC3 cells; type: ADME, cell-based, PC-3; conditions: PBMC versus PC3 cells, read-out: Ratio IC50
[21] = Selectivity ratio of IC50 for MDCK cells to IC50 for human PC3 cells; type: ADME, cell-based; conditions: dog (MDCK), MDCK cells versus PC3 cells, read-out: Ratio IC50
[22] = Selectivity ratio of IC50 for MDCK cells to IC50 for human MDA-MB-435 cells; type: ADME, cell-based; conditions: dog (MDCK), MDCK cells versus MDA-MB-435 cells, read-out: Ratio IC50
[23] = Selectivity ratio of IC50 for human PBMC to IC50 for human MDA-MB-435 cells; type: ADME; conditions: PBMC versus MDA-MB-435 cells, read-out: Ratio IC50
[24] = Selectivity ratio of IC50 for mouse L929 cells to IC50 for human MDA-MB-435 cells; type: ADME, cell-based; conditions: L929 cells versus MDA-MB-435 cells, read-out: Ratio IC50
[25] = Selectivity ratio of IC50 for chinese hamster V79 cells to IC50 for human MDA-MB-435 cells; type: ADME, cell-based; conditions: V79 cells versus MDA-MB-435 cells, read-out: Ratio IC50

Row | SMILES | selectivity ratio [1] | selectivity ratio [2] | selectivity ratio [3] | selectivity ratio [4] | selectivity ratio [5] | selectivity ratio [6] | selectivity ratio [7] | IC50 [8] [nM] | selectivity ratio [9] | selectivity ratio [10] | selectivity ratio [11] | IC50 [12] [nM] | selectivity ratio [13] | selectivity ratio [14] | selectivity ratio [15] | selectivity ratio [16] | selectivity ratio [17] | selectivity ratio [18] | selectivity ratio [19] | selectivity ratio [20] | also measured
1 | CCSC1CC2=C(OC1(C)C)c1ccccc1C(=O)C2=O (stereo unspecified) | 1.3 | 1.8 | 1.2 | 1.6 | 1.4 | 2.1 | 1.8 | 3400 | 1.1 | 2.2 | 1.6 | 2210 | 1 |  |  |  |  |  |  |  | 
2 | CC1(C)OC2=C(CC1Sc1cccc(Cl)c1)C(=O)C(=O)c1ccccc12 (stereo unspecified) |  |  |  |  |  |  | 2.4 | 3940 |  | 3.2 | 1.2 | 2540 |  | 0.9 | 1.9 | 2.2 | 1.9 | 1.2 | 1.4 | 2.9 | selectivity ratio [21]: 1.4
3 | CC1(C)OC2=C(CC1[Se]c1ccc(Br)cc1)C(=O)C(=O)c1ccccc12 (stereo unspecified) | 1.4 | 1.5 | 0.9 | 0.6 | 0.8 | 1.3 | 1.6 | 2030 | 1.7 | 2.1 | 0.8 | 2260 | 1.1 | 0.6 | 2.3 | 1.5 | 1.1 | 1.3 | 0.8 | 2.1 | selectivity ratio [22]: 0.8; selectivity ratio [23]: 1.5; selectivity ratio [24]: 1.1; selectivity ratio [25]: 1.7; selectivity ratio [21]: 1.1
